UCH37 DUB inh: blocks the human deubiquitinase UCH37 | Q9Y5K5 | purified proteasome/UCH37, Ub-AMC cleavage fluorescence | inhibition, % (no concentration beside the values) | actives 0.33% (n = 330,000) | AID 588478;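 active = mean inhibition over replicate wells above about 20%, limit read from the data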
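Material: human UCH37 enzyme supplied as purified proteasome complex. Measure: % inhibition of Ub-AMC cleavage fluorescence. Medium: pH 7.4 Tris-HCl (50 mM) with ovalbumin, ATP-MgCl2, DTT. Times: 30 min preincubation with enzyme, 25 min cleavage at room temperature. Detection: AMC fluorescence intensity at 355/460 nm.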
APOBEC3G inh: APOBEC3G (human) deaminase inhibition; Q9HC16; inhibition, % at 20 µM; recombinant A3G, ssDNA deamination FAM/TAMRA fluorescence; actives 0.28% (n = 330,000);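 active = inhibition of at least 40% at 20 µM, with no more than 30% in the related APOBEC3A deaminase screen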
Arr AP2 block: inhibitors of human beta-arrestin and AP2 interaction; FITC-arrestin peptide / GST-AP2 beads, flow cytometry; AP2 beta2 appendage carries R879A mutation; inhibition, % at 10 µM; actives 0.31% (n = 340,000);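 active = inhibition above a set limit, near 3 SD of compounds lacking own fluorescence, cut at about 54% in these data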
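System: GST-AP2 R879A glutathione beads. Medium: PBS with 0.05% Tween 20 and 0.1% BSA. Also added: FITC-arrestin peptide, 50 nM. Incubation: 12 min plus 1 h, RT. Measured by: high-throughput flow cytometry of beads, ex 488, em 535 nm. Evaluation: percent drop in bead-associated FITC signal.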
AHR act: human AHR activation. AID 2796. activation, % at 5 µM. AHR-responsive luciferase reporter cells, luminescence. actives 2.5% (n = 320,000); in the data active = activation above about 47%
Target sequence (P35869 whole entry, looked up): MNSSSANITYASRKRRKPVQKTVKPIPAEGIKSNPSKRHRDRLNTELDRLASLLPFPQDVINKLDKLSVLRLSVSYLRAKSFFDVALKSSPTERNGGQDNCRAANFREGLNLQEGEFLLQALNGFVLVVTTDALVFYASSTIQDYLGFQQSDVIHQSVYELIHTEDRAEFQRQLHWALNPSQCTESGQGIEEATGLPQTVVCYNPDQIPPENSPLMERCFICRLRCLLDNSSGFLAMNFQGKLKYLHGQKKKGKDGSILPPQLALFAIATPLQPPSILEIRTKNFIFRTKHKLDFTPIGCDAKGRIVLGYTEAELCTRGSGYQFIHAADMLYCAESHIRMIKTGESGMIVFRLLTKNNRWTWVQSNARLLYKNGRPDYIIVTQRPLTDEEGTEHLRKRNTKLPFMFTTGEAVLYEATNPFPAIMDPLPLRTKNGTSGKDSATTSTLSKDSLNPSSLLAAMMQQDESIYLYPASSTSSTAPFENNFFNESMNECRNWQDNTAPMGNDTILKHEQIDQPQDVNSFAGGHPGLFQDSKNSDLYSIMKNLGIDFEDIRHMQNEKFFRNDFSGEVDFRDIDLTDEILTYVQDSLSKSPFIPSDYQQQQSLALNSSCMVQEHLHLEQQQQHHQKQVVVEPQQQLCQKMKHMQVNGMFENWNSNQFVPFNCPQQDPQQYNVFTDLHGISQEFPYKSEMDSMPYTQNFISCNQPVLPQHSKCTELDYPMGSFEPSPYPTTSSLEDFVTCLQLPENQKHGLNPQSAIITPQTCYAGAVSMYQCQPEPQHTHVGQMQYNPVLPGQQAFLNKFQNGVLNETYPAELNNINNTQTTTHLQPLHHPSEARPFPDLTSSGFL
APOBEC3A inh: inhibitors of human APOBEC3A DNA deaminase | P31941 | recombinant A3A, FAM/TAMRA ssDNA deamination fluorescence | inhibition, % at 20 µM | actives 0.41% (n = 330,000) | AID 493011;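 active = at least 40% inhibition at 20 µM here, with at most 30% in a related deaminase screen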
PolyA inhibitor: blocks polyadenylation in yeast reporter cells. S. cerevisiae SKY197-pL101 polyadenylation reporter, beta-gal luminescence; efflux-impaired pdr1/pdr3 knockout yeast; score 100 = 6 SD above DMSO. activity score, % at 12 µM. actives 0.02% (n = 300,000);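 active = lowest replicate activity score at least 50, where 100 means six control SD above control mean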;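 note: yeast exposed to compound for 9 h at 30 °C; higher score means more reporter readthrough which indicates perturbed polyadenylation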
AHR act cf: confirmation of human aryl hydrocarbon receptor activators; shares compounds with AHR act; human cells, AHR-responsive luciferase reporter, luminescence; activation, % at 9 µM; actives 87% (n = 2,300); in the data active = activation above about 49%;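 note: HepG2 hepatoma cells carrying a DRE-driven firefly luciferase reporter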
PXR act counter: PXR activation, counter-screen for AHR activators; shares compounds with AHR act; cell-based PXR reporter, luciferase luminescence; activation, % at 11.6 µM; actives 88% (n = 2,300); in the data active = activation above about 11%;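 note: human hepatoma DPX-2 cells expressing full-length human PXR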
A number is an active result; - = inactive; . = not tested or not shown. Only some compounds are listed: those with a hit (about 3.4% of all), similar ones and a draw of the others.

SMILES | UCH37 DUB inh | APOBEC3G inh | Arr AP2 block | AHR act | APOBEC3A inh | PolyA inhibitor | AHR act cf | PXR act counter
Cc1c(C(=O)NN=Cc2cccnc2)sc(=S)n1C | - | . | . | . | . | . | . | .
CC1CCN(C(=O)c2[nH]cnc2C(=O)Nc2nccs2)CC1 | - | - | - | - | - | . | . | .
CCn1c(SCC(=O)NN=Cc2c[nH]c3ccccc23)nnc1-c1ccc(Cl)cc1 | - | . | . | . | . | . | . | .
CCC(=O)Nc1cc(-c2nc3ncccc3o2)ccc1Cl | - | - | - | 109.8 | - | - | 96.6 | 15.7
CC12CCC(=O)N1C(C(=O)Nc1nc3ccc(Cl)cc3s1)CS2 (stereo not drawn) | - | - | - | 127.1 | - | - | 109.5 | 65.3
Cc1ccc(-c2cc(-c3cccc(F)c3)n[nH]2)c(O)c1 | - | - | - | 126 | - | - | 142 | 16
COc1ccc2ccccc2c1/C=N/NC(=O)c1cccc(C)c1 | . | - | - | - | - | - | . | .
Cc1ccccc1OCC(=O)NN=Cc1cn(Cc2ccccc2)c2ccccc12 | - | . | . | . | . | . | . | .
Cc1nc2cncc(Br)c2n1C | - | - | - | 81 | - | - | - | 24
O=C(COc1ccccc1[N+](=O)[O-])NCCCN1CCCC1=O | - | - | - | - | - | . | . | .
Cc1snc(S(=O)(=O)C(C#N)=NNc2ccc(C(F)(F)F)cc2)c1C#N | - | . | . | . | . | . | . | .
Cc1ccc2nc(SCC(=O)NC3CC3)[nH]c2c1 | - | - | - | - | - | - | . | .
COc1ccc(C=NNC(=O)c2ccn[nH]2)cc1COc1ccc(Cl)cc1Cl | - | . | . | . | . | . | . | .
N#Cc1ccc(C=NNC(=O)c2ccccc2F)cc1 | - | . | . | . | . | . | . | .
CCC1=NN=C(c2ccc(F)cc2)C(c2c[nH]c3ccccc23)N1O (stereo not drawn) | - | - | - | 86.7 | - | - | 78.5 | 19.9
Cc1sc(NC(=O)C2CSC3(C)CCC(=O)N23)nc1-c1ccc(F)cc1 (stereo not drawn) | - | - | - | 150.9 | - | - | 100.7 | 151.2
Cc1ccc(NCc2ccccc2OCc2ccccc2F)cc1 | - | - | - | 106 | - | - | 82 | 36
Oc1c(Br)cc(C2N=C(c3ccccc3)NO2)cc1Br (stereo not drawn) | - | - | - | 94.4 | - | - | 91.9 | 17.6
Cc1ccc(NC(=O)CSc2nnnn2-c2ccc3c(c2)OCO3)cc1C | - | - | - | 159 | - | - | 167 | 226
COc1ccc(/C=C2\CCCC3C2=NN(C(=O)COC(=O)CNC(=O)c2ccccc2)C3c2ccc(OC)cc2)cc1 (stereo not drawn) | - | - | - | - | - | - | . | .
CC(=O)N(/N=C1\Sc2ccccc2C1=O)c1ccccc1C | . | - | - | 90.0 | - | - | 75.7 | 18.6
O=C(O)COc1ccccc1C=NNc1ccc(S(=O)(=O)Nc2ccc(Cl)cc2)cc1[N+](=O)[O-] | - | . | . | . | . | . | . | .
COc1ccc(Cl)cc1NC(=O)c1noc2c1CCCC2 | - | - | - | - | - | - | . | .
Clc1cccc(C=NNc2nc(Cl)nc3ccccc23)c1 | - | . | . | . | . | . | . | .
Cc1ccc(CSc2nc3ccccc3cc2C=O)cc1 | . | - | - | 81.6 | - | - | 72.0 | 15.0
SMILES | UCH37 DUB inh | APOBEC3G inh | Arr AP2 block | AHR act | APOBEC3A inh | PolyA inhibitor | AHR act cf | PXR act counter
CN1C2=CC=CC=CC2=[N+](C)C12C([N+](=O)[O-])=CC(=[N+]([O-])[O-])C=C2[N+](=O)[O-] (stereo not drawn) | - | - | - | - | - | - | . | .
COC(=O)Nc1nc2ccc(SC(C)C)cc2[nH]1 | - | - | - | - | - | . | . | .
Cn1ccsc1=NC(=O)c1ccc(Cl)cc1 | - | - | - | 88 | - | - | 126 | 25
Cc1cc2n(n1)C(c1ccc3c(c1)OCO3)Nc1ccccc1-2 (stereo not drawn) | - | - | - | 96 | - | - | 91 | 42
Brc1ccc2ncnc(Nc3ccc(N4CCOCC4)cc3)c2c1 | - | - | - | 91.6 | - | - | 63.2 | .
O=C1C(Nc2ccc(O)cc2)=C/C(=N/S(=O)(=O)c2cccs2)c2ccccc21 | . | . | - | . | . | - | . | .
COC(=O)c1ccccc1NC(=O)CN1CCN(c2ccccn2)CC1 | - | - | - | - | - | - | . | .
COc1ccc(C=NNC(=O)c2nc(-c3ccccc3)n(-c3ccccc3)n2)c(O)c1 | - | . | . | . | . | . | . | .
COCCn1c(SCC(=O)Nc2cccc(NC(C)=O)c2)nc2c([nH]c3ccccc32)c1=O | - | - | - | 108 | - | - | 91 | 39
COc1ccc(C)cc1NC(=O)c1cccc(C(=O)Nc2cc(C)ccc2OC)c1 | - | - | - | - | - | - | . | .
CCn1c(SCC(=O)NCC2CCCO2)nc2c([nH]c3ccccc32)c1=O (stereo not drawn) | - | - | - | 80 | - | - | 88 | 80
CCCCn1nnnc1SCC(=O)Nc1ccc2c(c1)OCO2 | - | - | - | 90 | - | - | 82 | 30
O=c1[nH]cnc2c1sc1nc(C(F)F)cc(-c3ccccc3)c12 | - | - | - | 106 | - | . | 76 | 10
COc1cccc2sc3cc(NCc4ccc(C)o4)ccc3c(=O)c12 | . | - | - | 95.7 | - | . | 95.2 | 54.8
C=C(C)COc1ccc(-c2[nH]ncc2Oc2ccccc2OC)c(O)c1 | - | - | - | 98.0 | - | - | 55.5 | 65.9
O=C(Nc1ccc2c(c1)OCO2)N1CCN(c2ccccc2)CC1 | - | - | - | - | - | - | . | .
CCn1c(=O)cc(OCC(=O)NC2CC2)c2ccccc21 | - | - | - | 97.2 | - | - | 83.7 | 24.8
CC(=NNC(=O)c1c(Cl)c(C)nn1C)c1cccc(NC(=O)c2cccc(F)c2)c1 | - | . | . | . | . | . | . | .
O=C(NN=Cc1ccccc1Cl)C1CC1 | - | . | . | . | . | . | . | .
O=C(CN1CCCCCC1)Nc1ccc(Br)cc1 | - | - | - | 84 | - | - | 112 | 60
COc1ccc(NS(=O)(=O)c2ccc(OC)c(OC)c2)cc1OC | - | - | - | - | - | - | . | .
c1ccc2c(C3=NNC(=NC4CC4)SC3)c[nH]c2c1 | - | - | - | 97 | - | - | - | 11
Cc1cc(-c2ccccc2)nc(NN=Cc2ccc(N(C)C)cc2)n1 | - | . | . | . | . | . | . | .
COc1ccc(CSCC(=O)NN=Cc2ccccc2O)cc1 | - | . | . | . | . | . | . | .
Cc1onc(-c2ccccc2Cl)c1-c1nc(-c2ccccn2)no1 | . | - | - | 92 | - | - | 70 | 176
COc1cc(NC(=S)Nc2cccnc2)cc(OC)c1 | - | - | - | 116 | - | - | 65 | 23
C/C(=C\C(=O)c1ccc(Br)cc1)NCc1ccccc1 | - | - | - | 95 | - | - | - | 27
CCc1nc2cc(C)nn2c2nc3ccccc3n12 | - | - | - | 91 | - | - | 99 | 30
CCn1c2ccccc2c2cc(C=NNC(=O)c3cc(O)cc(O)c3)ccc21 | - | . | . | . | . | . | . | .
COc1ccc(C=NNC(=O)CNc2c(Br)cc(C)cc2Br)c(C(=O)O)c1OC | - | . | . | . | . | . | . | .
